Data set [1] relates to Human hepatocellular carcinoma cell line (HepG2). Description: MTT cytotoxicity assay, HepG2. In kind it is cell-based. The settings on record: Homo sapiens, HepG2, 24 h, read-out: IC50 (μM) HePG2. Summed up:
(§1)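 Cells grown in RPMI-1640 with 10% FBS, penicillin 100 units/mL and streptomycin 100 μg/mL at 37 °C, 5% CO2. Seeded at 1.0 × 10^4 cells/well for 48 h, then exposed to a range of test compound concentrations for 24 h, with CA-4 as positive control. MTT (5 mg/mL solution) added for 4 h, formazan dissolved in DMSO, absorbance read at 570 nm. IC50 = 50% growth inhibition, mean ± SD.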
In general terms: Formazan colour is commonly taken as a measure of viable cells.

Data set [2] concerns Human colorectal carcinoma cell line (HCT-116). Description: MTT cytotoxicity assay, HCT-116. The note with it: Homo sapiens, HCT-116, 24 h, read-out: IC50 (μM) HCT-116. In kind it is cell-based. In short, it runs like this: as §1
Data set [3] concerns Human breast adenocarcinoma cell line (MCF-7). Kind of data set: MTT cytotoxicity assay, MCF-7. In kind it is cell-based. The note with it: Homo sapiens, MCF7, 24 h, read-out: IC50 (μM) MCF-7. Summed up: as §1
Data set [4] concerns Epitheloid cervix carcinoma cell line (HeLa). Description: MTT cytotoxicity assay, HeLa. The data set is classed as cell-based, human. The note with it: Homo sapiens, 24 h, read-out: IC50 (μM) HeLa. Summed up:
as §1

In data set [5] the test system is tubulin. Description: In vitro tubulin polymerization inhibition assay. The data set is classed as biochemical. The note with it: read-out: IC50 (μM) tubulin polymerization inhibition; 4 mg/mL tubulin, 37 °C, OD340, mean ± SD from three independent experiments.
The test system of data set [6] is HepG2, HCT-116, MCF-7, and HeLa cell lines. Kind of data set: MTT cytotoxicity assay, statements over the four tested cell lines. In kind it is cell-based, human. The note with it: all tested cell lines. Summed up: as §1
The conditions of data set [7]: cited from earlier work.

The structures appear in SMILES notation.

Take `COc1cc(-c2csc(NC(=O)CNC(C)C)n2)cc(OC)c1OC` [Compound 5c, 2-(Isopropylamino)-N-(4-(3,4,5-trimethoxyphenyl)thiazol-2-yl)acetamide]: the IC50 in data set [1] was 11.9 ± 0.6 µM; in data set [2] it was 12.9 ± 0.6 µM; in data set [3] it was 15.5 ± 0.8 µM; in data set [4] it was 16 ± 0.8 µM; in data set [5], 2.95 ± 0.18 µM. Also, the “cytotoxic effect, class in words, tested cell lines” value (from here on “cytotoxic effect, class in words”) in data set [6] is “strong (11–20 (strong))”.
With `COc1cc(-c2csc(NC(=O)NCCCl)n2)cc(OC)c1OC` [Compound 11, 1-(2-Chloroethyl)-3-(4-(3,4,5-trimethoxyphenyl)thiazol-2-yl)urea], the IC50 worked out at 93 ± 4.6 µM in data set [1], 86.7 ± 4.3 µM in data set [2], 95.8 ± 4.8 µM in data set [3] and 89.9 ± 4.5 µM in data set [4]. Further, in data set [6], the “cytotoxic effect, class in words” value was “weak (51–100 (weak))”.
On to `COc1ccc(/C=C\c2cc(OC)c(OC)c(OC)c2)cc1O` [CA-4, combretastatin A-4, reference compound], for which the IC50 is 4.5 ± 0.2 µM in data set [1]; 5.23 ± 0.3 µM in data set [2]; 4.17 ± 0.2 µM in data set [3]; 5.57 ± 0.3 µM in data set [4]; […] in data set [5]. Moreover, in data set [7], the solubility in water result was “weakly soluble in water”.
Turning to `COc1cc(-c2csc(NC(=O)CNCCO)n2)cc(OC)c1OC` [Compound 5a, 2-((2-Hydroxyethyl)amino)-N-(4-(3,4,5-trimethoxyphenyl)thiazol-2-yl)acetamide], the IC50 in data set [1] is 22 ± 1.1 µM; in data set [2] it was 29.4 ± 1.5 µM; in data set [3], 30 ± 1.5 µM; in data set [4], 50.9 ± 2.5 µM. In data set [6], the “cytotoxic effect, class in words” value was “moderate (21–50 (moderate))”.
Taken in the same sequence, the figures for `COc1cc(-c2csc(Nc3csc(N)n3)n2)cc(OC)c1OC` [Compound 10, N^4-(4-(3,4,5-Trimethoxyphenyl)thiazol-2-yl)thiazole-2,4-diamine] were 49.6 ± 2.5 µM, 55.3 ± 2.8 µM, 60.6 ± 3 µM, 48 ± 2.4 µM and “moderate-to-weak”.
In the same order, the values of `COc1cc(-c2csc(NC(=O)CCl)n2)cc(OC)c1OC` [Compound 4, 2-Chloro-N-(4-(3,4,5-trimethoxyphenyl)thiazol-2-yl)acetamide] are 62.6 ± 3.1 µM, 69 ± 3.5 µM, 62.9 ± 3.1 µM, 76.9 ± 3.8 µM and “weak (51–100 (weak))”.

In general, IC50 refers to the midpoint of a concentration-inhibition curve.
